# Compound activity as filed in PubChem BioAssay.
# An excerpt weighted towards active compounds, which were near 2.3% of everything screened.
# STEP block = blocks human striatal-enriched tyrosine phosphatase; P54829; recombinant STEP, OMFP fluorogenic substrate, fluorescence; inhibition, % at 20 µM; 360,000 tested, 0.25% active; AID 588621;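 active means inhibition at 20 µM, scaled per plate between control wells, above about 37%, limit read from the data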;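 further: 0% = DMSO with enzyme and substrate and 100% = substrate only without enzyme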
#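 Assay system: isolated STEP enzyme. Buffer or medium: pH 6.0 Bis-Tris with DTT and Tween 20. Also added: fluorogenic phosphatase substrate OMFP at 25 µM final. Dosing: 20 µM, 1% DMSO. Timing: 20 min reaction, room temperature, in the dark. Measured by: fluorescence intensity, excitation 480 nm, emission 540 nm. Evaluation: normalized % inhibition.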
# DNMT1 inh = inhibitors of human DNMT1; P26358; DNMT1 molecular beacon, Hinp1I cleavage, fluorescence; inhibition (reported as % activation of signal), % at 10 µM; 360,000 tested, 0.83% active; AID 588458; in the data active means inhibition above about 50%
# SUMO1 PPI mod = SUMO1-SIM interaction modulation; 360,000 tested, 0.33% active; SUMO1 binding to a labelled peptide, TR-FRET, 1 h; inhibition, % at 20 µM; AID 602429; in the data active means inhibition above about 37%
# Target sequence (P63165 whole entry, looked up): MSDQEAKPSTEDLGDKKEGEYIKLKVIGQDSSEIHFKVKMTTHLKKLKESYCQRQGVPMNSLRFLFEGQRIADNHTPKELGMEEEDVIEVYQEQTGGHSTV
# LMPTP block = blocks human LMPTP phosphatase | P24666 | recombinant LMPTP-A, OMFP fluorogenic substrate, fluorescence intensity | AID 651560 | 360,000 tested, 0.22% active | inhibition, % at 20 µM;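 active means compounds that cut the enzyme signal by at least half of the control window in the single-dose screen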;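 further: plate controls were DMSO wells with enzyme plus substrate for no effect and substrate without enzyme for full effect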
# Target sequence (P24666 whole entry, looked up): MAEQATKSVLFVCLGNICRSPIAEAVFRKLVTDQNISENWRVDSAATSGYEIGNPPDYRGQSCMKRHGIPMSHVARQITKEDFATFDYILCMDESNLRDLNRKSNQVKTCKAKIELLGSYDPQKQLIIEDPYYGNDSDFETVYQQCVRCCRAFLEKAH
#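 Test system: LMPTP-A phosphatase enzyme. Amount: LMPTP-A at 0.625 nM final in the reaction. Reagent: OMFP substrate, 400 µM final. Times: 50 min at room temperature. Signal: endpoint fluorescence intensity from OMFP dephosphorylation. Read-out basis: % inhibition. Benchmarks: no-enzyme and uninhibited controls.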
# NadD block = inhibitors of Staphylococcus aureus NadD; purified NadD enzyme, colorimetric absorbance read-out; inhibition, % at 20 µM; 360,000 tested, 0.78% active; AID 602399; in the data active means inhibition above about 26%
# Scp1 inh = inhibitors of human Scp-1 phosphatase. Q9GZU7. Recombinant Scp1, phosphopeptide, malachite green phosphate absorbance. inhibition, % at 20 µM. 340,000 tested, 0.88% active. AID 493091;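 active means inhibition above about 50% at 20 µM, limit read from the data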;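 further: plate controls were DMSO wells with enzyme for no effect and wells lacking enzyme for full effect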
# Target sequence (Q9GZU7 76-261 limits assumed): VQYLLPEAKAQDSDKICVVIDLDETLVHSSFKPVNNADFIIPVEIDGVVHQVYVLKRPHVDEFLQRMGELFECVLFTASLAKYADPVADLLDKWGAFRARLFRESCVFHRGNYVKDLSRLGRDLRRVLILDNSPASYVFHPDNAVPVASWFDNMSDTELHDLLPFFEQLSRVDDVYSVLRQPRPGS
#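 assay system = SCP-1 phosphatase catalytic domain, residues 76-261 | buffer or medium = 50 mM Tris acetate pH 5.5, 0.005% Tween-20, 10 mM MgCl2 | incubation = enzyme reaction 45 min at room temperature, colour 5 min, stabilisation 30 min | signal = Phosphate-binding colour reagent, absorbance read at 630 nm | measure = % inhibition at 20 µM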
# Beacon interf DR = shows spectral interference in the DNMT1 beacon assay. shares compounds with DNMT1 inh. molecular beacon fluorescence, spectral interference counter-screen. IC50, µM. 200 tested, under 10 active; call rule not given here
# DNMT1 confirm = DNMT1 inhibition confirmation, single concentration | shares compounds with DNMT1 inh | DNMT1 molecular beacon HinP1I cleavage, fluorescence | inhibition, % at 10 µM | 2,300 tested, 8% active | AID 602385;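 active means average inhibition of at least 30% in the single-concentration confirmation test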
# DNMT1 interf = counter-screen for DNMT1 inhibitors: spectral interference; shares compounds with DNMT1 inh; DNMT1 molecular beacon spectral interference counterscreen, fluorescence 485/520; activation (fluorescence interference), % at 10 µM; 2,300 tested, 1% active;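 active means activation of at least 30% at 10 µM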;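 further: DNMT1 catalytic domain with a HinP1I cleavage step and a FAM/dabcyl DNA beacon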
# Numbers without * were called inactive; / = not tested or not shown.
SMILES,STEP block,DNMT1 inh,SUMO1 PPI mod,LMPTP block,NadD block,Scp1 inh,DNMT1 confirm,DNMT1 interf,others
Cc1ccc(S(=O)(=O)N(CC(=O)NCC2CCCO2)Cc2cccc(C)c2)cc1 (configuration not stated),-2,1,-2,-1,-4,-2,/,/,
O=C(/C=C/c1ccc(O)c(O)c1)NC(=O)c1ccccc1O,0,16,0,1,1,15,/,/,
Cc1cc(C(=O)CN2CCCC(C)C2)c(C)n1-c1ccc(F)cc1 (configuration not stated),0,-7,0,0,-2,-1,/,/,
CCCNC(=O)c1ccc2c(=O)n3c(-c4ccc(C)cc4)csc3nc2c1,1,53*,-20,-2,3,5,13,-2,
C(=N\NCc1ccccc1)/c1ccc2nccnc2c1,2,-1,-20,-1,1,-11,/,/,
CCn1ncc(-c2csc(N)n2)c1C,-4,-7,-2,-1,-2,-14,/,/,
CCCCN(C(=O)c1cc2c(s1)CCCCC2)c1c(N)n(CC(C)C)c(=O)[nH]c1=O,-6,16,-1,-2,-2,3,/,/,
O=C(Cn1cc(COc2ccc(Br)cc2[N+](=O)[O-])nn1)c1ccc(O)cc1,0,51*,-11,1,-12,-2,8,-3,
CCOC(=O)C1=C(C)c2ccccc2OC1(CC)C(=O)OCC (configuration not stated),0,0,-2,0,-3,-7,/,/,
COc1ccccc1-c1nnc(SCC(=O)NNC(=O)c2ccccc2F)n1C,-3,2,5,-1,-1,-8,/,/,
Nc1nc(SCc2ccc(Br)cc2)c2ncn(C3OC(CO)C(O)C3O)c2n1 (configuration not stated),-1,0,10,-2,0,-10,/,/,
CCCCCCNC(=O)O[C@H]1C[C@@H]2C(=O)N(c3ccccc3)C(=O)[C@@H]2[C@@H]2CN(S(=O)(=O)c3ccc(C)cc3)C[C@]12O,-5,76*,-2,1,-6,/,3,3,
CCOc1cc(/C=C2\C(=O)NN(c3ccccc3)C2=O)cc([N+](=O)[O-])c1O,3,68*,-4,5,-3,13,11,1,
Cc1ccc(Nc2nc(=O)c3cc([N+](=O)[O-])ccc3s2)cc1,4,59*,-20,14,21,29,1,-4,
CCOc1ccc(NC(=O)CCS(=O)(=O)c2ccc(Br)cc2)cc1,9,84*,48*,1,-10,46,9,6,
CC(=O)c1ccc(OC2(C)CCN(Cc3cc4ccccc4[nH]3)C2)cc1 (configuration not stated),1,91*,4,26,-1,/,2,4,
Cc1n[nH]c(C)c1CCc1nc2c3ccccc3nc(SCC(N)=O)n2n1,1,-1,5,-1,11,0,/,/,
COCCCn1c(=N)c(C(N)=S)cc2c(=O)n3cccc(C)c3nc21,7,54*,22,6,28,-9,4,1,
COc1ccccc1N1CCN(Cc2cc(=O)c(OCC(=O)NC(C)C)co2)CC1,-1,-2,2,0,2,-1,/,/,
CN(CC1CCCO1)S(=O)(=O)c1ccc(C(=O)Nc2nc3cc4c(cc3s2)OCO4)cc1 (configuration not stated),1,64*,8,-1,0,-14,3,6,
Cc1nc2nc(-c3ccccc3)cc(=O)n2[nH]1,-1,-3,-2,-1,3,-4,/,/,
C=CCn1c(N)c(C(=O)OCCC)c2nc3ccccc3nc21,3,60*,16,14,7,-7,-1,-2,
